Columns and labels:
[1] = Stability in 0.1 M HCl at pH 1 at 20 degC; format: physicochemical; details: buffer
[2] = Initial plasma concentration in Swiss albino mouse at 1 mg/kg, iv by LCMS/MS analysis; format: ADME, organism-based
In short: (§1)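 Male Swiss Albino mice. Single intravenous dose of 1 mg/kg, or single oral dose of 12.5 or 25 mg/kg. Plasma parameters were derived for each route: CL, Vdss, t1/2, AUClast and C0 after iv; Cmax, Tmax and AUClast after oral. Oral bioavailability F (%) was taken from the oral and iv exposures.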

[3] = Oral bioavailability in Swiss albino mouse at 25 mg/kg by LCMS/MS analysis; format: ADME, organism-based; details: in vivo; in short: as §1
[4] = Clearance in Swiss albino mouse at 1 mg/kg, iv by LCMS/MS analysis; format: ADME, organism-based; details: in vivo; in short: as §1
[5] = Volume of distribution at steady state in Swiss albino mouse at 1 mg/kg, iv by LCMS/MS analysis; format: ADME, organism-based; details: in vivo, read-out: Vdss; in short: as §1
[6] = Half life in Swiss albino mouse at 1 mg/kg, iv by LCMS/MS analysis; format: ADME, organism-based; details: in vivo; in short: as §1
[7] = AUC (last) in Swiss albino mouse at 1 mg/kg, iv by LCMS/MS analysis; format: ADME, organism-based; design: dose 1 mg/kg, time 0 - last, route intravenous; details: in vivo; in short: as §1
[8] = Cmax in Swiss albino mouse at 25 mg/kg, po by LCMS/MS analysis; format: ADME, organism-based; design: dose 25 mg/kg, route oral; details: in vivo; in short: as §1
[9] = Tmax in Swiss albino mouse at 25 mg/kg, po by LCMS/MS analysis; format: ADME, organism-based; details: in vivo; in short: as §1
[10] = AUC (last) in Swiss albino mouse at 25 mg/kg, po by LCMS/MS analysis; format: ADME, organism-based; design: dose 25 mg/kg, route oral, time 0 - last; details: in vivo; in short: as §1
[11] = Metabolic stability in human liver microsomes assessed as parent compound remaining at 1 uM after 1 hr by LC-MS/MS analysis; format: ADME; details: read-out: Stability
[12] = Metabolic stability in CD1 mouse liver microsomes assessed as parent compound remaining at 1 uM after 1 hr by LC-MS/MS analysis; format: ADME; details: read-out: Stability
[13] = Metabolic stability in human liver microsomes assessed as parent compound remaining at 1 uM after 30 mins by LC-MS/MS analysis; format: ADME; details: read-out: Stability
[14] = Metabolic stability in CD1 mouse liver microsomes assessed as parent compound remaining at 1 uM after 30 mins by LC-MS/MS analysis; format: ADME; details: read-out: Stability
[15] = Metabolic stability in hamster liver microsomes assessed as parent compound remaining at 1 uM after 30 mins by LC-MS/MS analysis; format: ADME; details: cricetinae, read-out: Stability
[16] = Cmax in Swiss albino mouse at 12.5 mg/kg, po by LCMS/MS analysis; format: ADME, organism-based; design: dose 12.5 mg/kg, route oral; details: in vivo; in short: as §1
[17] = Tmax in Swiss albino mouse at 12.5 mg/kg, po by LCMS/MS analysis; format: ADME, organism-based; details: in vivo; in short: as §1
[18] = AUC (last) in Swiss albino mouse at 12.5 mg/kg, po by LCMS/MS analysis; format: ADME, organism-based; design: dose 12.5 mg/kg, route oral, time 0 - last; details: in vivo; in short: as §1
[19] = Oral bioavailability in Swiss albino mouse at 12.5 mg/kg by LCMS/MS analysis; format: ADME, organism-based; details: in vivo; in short: as §1
[20] = Metabolic stability in hamster liver microsomes assessed as parent compound remaining at 1 uM after 1 hr by LC-MS/MS analysis; format: ADME; details: cricetinae, read-out: Stability

**Q.** For `CC1(CNc2ccc(OC(F)(F)F)cc2)Cn2cc([N+](=O)[O-])nc2O1` (stereo not given), which Stability [1] is on record?
**A.** The Stability was “Unstable”.

**Q.** Which C0 [2] does the source give for `O=[N+]([O-])c1cn2c(n1)OC(COc1ccc(OC(F)(F)F)cc1)C2` (stereo not given) here?
**A.** Its C0 is 610 ng/mL.

**Q.** What about the bioavailability [3] of the same compound?
**A.** The bioavailability was 52%.

**Q.** And the clearance [4]?
**A.** The clearance was 13 mL/min/kg.

**Q.** And the Vd [5]?
**A.** Its Vd is 2.2 L/kg.

**Q.** What about the half-life [6] of the same compound?
**A.** The half-life was 3.2 h.

**Q.** And the AUC(0-t) [7]?
**A.** Its AUC(0-t) is 1140 ng·h/mL.

**Q.** And the Cmax [8]?
**A.** Its Cmax is 1800 ng/mL.

**Q.** What about the Tmax [9] of the same compound?
**A.** Its Tmax is 1 h.

**Q.** What about the AUC(0-t) [10] of the same compound?
**A.** Its AUC(0-t) is 14800 ng·h/mL.

**Q.** For `CC1(COc2ccc(OC(F)(F)F)cc2)Cn2cc([N+](=O)[O-])nc2O1` (racemic), which C0 [2] is on record?
**A.** Its C0 is 880 ng/mL.

**Q.** What about the bioavailability [3] of the same compound?
**A.** The bioavailability was 79%.

**Q.** What about the clearance [4] of the same compound?
**A.** The clearance was 9.5 mL/min/kg.

**Q.** And the Vd [5]?
**A.** Its Vd is 1.7 L/kg.

**Q.** What about the half-life [6] of the same compound?
**A.** The half-life was 2.2 h.

**Q.** What about the AUC(0-t) [7] of the same compound?
**A.** Its AUC(0-t) is 1690 ng·h/mL.

**Q.** What about the Cmax [8] of the same compound?
**A.** The Cmax was 4100 ng/mL.

**Q.** And the Tmax [9]?
**A.** Its Tmax is 4 h.

**Q.** And the AUC(0-t) [10]?
**A.** Its AUC(0-t) is 33500 ng·h/mL.

**Q.** Which results are given for `CC1(CN2CCN(c3ccc(F)cc3)CC2)Cn2cc([N+](=O)[O-])nc2O1` (stereo not given)?
**A.** remaining at 1 h, 1 µM [11]: 49%; remaining at 1 h, 1 µM [12]: 14%

**Q.** Which results are given for `CC1(COc2ccc(-c3ccc(F)cc3)cc2)Cn2cc([N+](=O)[O-])nc2O1` (racemic)?
**A.** remaining at 0.5 h, 1 µM [13]: 88%; remaining at 0.5 h, 1 µM [14]: 57%; remaining at 0.5 h, 1 µM [15]: 42%; C0 [2]: 300 ng/mL; bioavailability [3]: 63%; clearance [4]: 28 mL/min/kg; Vd [5]: 7.5 L/kg; half-life [6]: 3.8 h; AUC(0-t) [7]: 480 ng·h/mL; Cmax [8]: 700 ng/mL; Tmax [9]: 6 h; AUC(0-t) [10]: 7580 ng·h/mL

**Q.** Which C0 [2] does the source give for `CC1(COc2ccc(-c3ccc(OC(F)(F)F)cc3)cc2)Cn2cc([N+](=O)[O-])nc2O1` (stereo not given) here?
**A.** Its C0 is 340 ng/mL.

**Q.** What about the bioavailability [3] of the same compound?
**A.** The bioavailability was 18%.

**Q.** And the clearance [4]?
**A.** The clearance was 7.6 mL/min/kg.

**Q.** And the Vd [5]?
**A.** Its Vd is 5.7 L/kg.

**Q.** And the half-life [6]?
**A.** The half-life was 11 h.

**Q.** And the AUC(0-t) [7]?
**A.** Its AUC(0-t) is 2130 ng·h/mL.

**Q.** What about the Cmax [8] of the same compound?
**A.** The Cmax was 290 ng/mL.

**Q.** And the Tmax [9]?
**A.** The Tmax was 6 h.

**Q.** What about the AUC(0-t) [10] of the same compound?
**A.** Its AUC(0-t) is 9810 ng·h/mL.

**Q.** For `C[C@]1(COc2ccc(OC(F)(F)F)cc2)Cn2cc([N+](=O)[O-])nc2O1`, which C0 [2] is on record?
**A.** Its C0 is 360 ng/mL.

**Q.** What about the clearance [4] of the same compound?
**A.** Its clearance is 11 mL/min/kg.

**Q.** What about the Vd [5] of the same compound?
**A.** The Vd was 2.6 L/kg.

**Q.** And the half-life [6]?
**A.** Its half-life is 2.7 h.

**Q.** And the AUC(0-t) [7]?
**A.** The AUC(0-t) was 1390 ng·h/mL.

**Q.** And the Cmax [16]?
**A.** Its Cmax is 1300 ng/mL.

**Q.** What about the Tmax [17] of the same compound?
**A.** Its Tmax is 2 h.

**Q.** What about the AUC(0-t) [18] of the same compound?
**A.** Its AUC(0-t) is 15800 ng·h/mL.

**Q.** What about the bioavailability [19] of the same compound?
**A.** Its bioavailability is 91%.

**Q.** For `CC1(COc2ccc(C(F)(F)F)cn2)Cn2cc([N+](=O)[O-])nc2O1` (racemic), which remaining at 1 h, 1 µM [11] is on record?
**A.** Its remaining at 1 h, 1 µM is 84%.

**Q.** What about the remaining at 1 h, 1 µM [12] of the same compound?
**A.** Its remaining at 1 h, 1 µM is 69%.

**Q.** And the Stability [1]?
**A.** Its Stability is “Unstable”.

**Q.** With `C[C@]1(COc2ccc(N3CCC(Oc4ccc(OC(F)(F)F)cc4)CC3)cc2)Cn2cc([N+](=O)[O-])nc2O1` as the compound, how does the remaining at 1 h, 1 µM [20] read?
**A.** The remaining at 1 h, 1 µM was 55%.

— ChEMBL document CHEMBL3784956, “Repositioning Antitubercular 6-Nitro-2,3-dihydroimidazo[2,1-b][1,3]oxazoles for Neglected Tropical Diseases: Structure-Activity Studies on a Preclinical Candidate for Visceral Leishmaniasis” (J Med Chem, 2016)
